Assay results: ChEMBL document CHEMBL3091272, “Caesalminaxins A-L, cassane diterpenoids from the seeds of Caesalpinia minax” (J Nat Prod, 2013)

What was measured:
Type in all cases: functional, cell-based
HeLa = test: Cytotoxicity against human HeLa cells after 24 to 72 hrs by MTT assay
In short: (§1)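 Cells seeded at 5 × 10^4 cells/mL and held 24 h at 37 °C before the test compound was added as a DMSO solution at a range of concentrations. MTT staining was done after 24, 48 and 72 h. Absorbance was read at 490 nm against a negative control. IC50 was the concentration giving 50% cell death, taken from a plot of concentration versus % viability. Camptothecin served as positive control.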

K562 = test: Cytotoxicity against human K562 cells after 24 to 72 hrs by MTT assay; in short: as §1
DU-145 = test: Cytotoxicity against human DU145 cells after 24 to 72 hrs by MTT assay; in short: as §1
HepG2 = test: Cytotoxicity against human HepG2 cells after 24 to 72 hrs by MTT assay; in short: as §1

Row | SMILES | IC50 (HeLa) [µM] | IC50 (K562) [µM] | IC50 (DU-145) [µM] | IC50 (HepG2) [µM]
1 | CO[C@H]1C=C2[C@@](OC)(C[C@H]3[C@@H]([C@@H](OC(C)=O)[C@H](OC(C)=O)[C@@]4(O)C(C)(C)CC[C@H](OC(C)=O)[C@]34C)[C@]2(C)O)O1 | > 50 | 9.2 | > 50 | 11.5
2 | CCO[C@]1(C)[C@@H]2[C@@H](OC(C)=O)[C@H](OC(C)=O)[C@@]3(O)C(C)(C)CC[C@H](OC(C)=O)[C@]3(C)[C@H]2C[C@]12C(=O)O[C@@H]1O[C@@H]12 | 12.1 | 9.9 | 17.1 | > 50
3 | CC(=O)O[C@H]1[C@@H]2OC(=O)[C@@H]3c4ccoc4C[C@@H]([C@@H]23)[C@@]2(C)[C@@H](O)CCC(C)(C)[C@]12O | > 50 | > 50 | 12 | 8
4 | CC[C@@]1(O)C(=O)OCc2c1cc1n(c2=O)Cc2cc3ccccc3nc2-1 [CAMPTOTHECIN] | 0.5 | 0.4 | 0.8 | 0.6
